Hits are enriched below; roughly 1.3% of the tested compounds scored in any of these assays.
PLC-beta3 inh: blocks human PLC-beta3 enzyme activity; Purified PLC-beta3, fluorogenic substrate, fluorescence; Q01970; 370,000 compounds, 0.18% hits; inhibition, % at 12.2 µM
NTR1 agonist: NTR1 (human) agonism. P30989. NTR1-U2OS beta-arrestin-GFP spot imaging, agonist mode. activation, % at 20 µM. 330,000 compounds, 0.17% hits;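 active = activation at or above 40% of the spot to cytoplasm intensity ratio, with at least 20 cells analyzed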
Target sequence (P30989 whole entry, looked up): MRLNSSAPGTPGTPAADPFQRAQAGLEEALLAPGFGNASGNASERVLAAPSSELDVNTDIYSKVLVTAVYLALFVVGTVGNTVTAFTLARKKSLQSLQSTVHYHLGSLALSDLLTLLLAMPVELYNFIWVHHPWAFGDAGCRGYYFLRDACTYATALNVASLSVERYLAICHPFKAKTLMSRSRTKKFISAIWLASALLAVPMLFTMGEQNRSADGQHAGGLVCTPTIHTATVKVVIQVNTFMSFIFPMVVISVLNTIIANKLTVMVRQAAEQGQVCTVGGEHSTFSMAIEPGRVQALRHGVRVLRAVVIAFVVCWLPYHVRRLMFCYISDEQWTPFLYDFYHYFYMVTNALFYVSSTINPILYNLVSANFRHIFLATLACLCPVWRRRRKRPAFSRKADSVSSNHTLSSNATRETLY
Arr AP2 block: inhibitors of human beta-arrestin and AP2 interaction | 340,000 compounds, 0.31% hits | inhibition, % at 10 µM | FITC-arrestin peptide / GST-AP2 beads, flow cytometry; AP2 beta2 appendage carries R879A mutation;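 active = inhibition above a set limit, near 3 SD of compounds lacking own fluorescence, cut at about 54% in these data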
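System: GST-AP2 R879A bound to glutathione beads, E. coli-expressed. Also added: 50 nM FITC-arrestin peptide. Schedule: compound with beads 12 min RT, then probe 1 h RT. Signal: bead flow cytometry, FITC channel. Read-out basis: percent response.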
PLC-gamma1 inh: PLC-gamma1 (human) inhibition, primary screen; AID 720700; P19174; 370,000 compounds, 0.84% hits; purified PLC-gamma1, fluorogenic substrate, fluorescence; inhibition, % at 12.2 µM; in the data active = inhibition above about 9.5%
PLCgamma1 ctr: inhibits human PLC-gamma1 in PLC-beta3 counter-screen; shares compounds with PLC-gamma1 inh; purified PLC-gamma1, fluorogenic substrate, fluorescence; inhibition, % at 12.3 µM; 3,300 compounds, 3.1% hits; in the data active = inhibition above about 9.5%
PLCb3 confirm: confirmation of human PLC-beta3 inhibitors; shares compounds with PLC-gamma1 inh; inhibition, % at 12.3 µM; 3,300 compounds, 1% hits; purified PLC-beta3, fluorogenic substrate fluorescence; AID 743261
Large screens that a line does not name were inactive (follow-up assays come after a bar, where shown). Rule as the data show it, unless noted: active = inhibition above about 11%; inactive = the rest.

C#CCNC(=O)C[C@H]1C[C@@]2(C(=O)OC)C(=C[C@H](C(C)C)O[C@@H]2C2CC2)N(Cc2cccc3ccccc23)C1=O	PLC-gamma1 inh 9.5 (no result: NTR1 agonist, Arr AP2 block) | PLCgamma1 ctr inactive | PLCb3 confirm inactive
Cn1nc(SCC(=O)O)sc1=S	none
O=C1NC(=S)S/C1=C\c1ccc(SCc2ccccc2)o1	PLC-gamma1 inh 57 (no result: NTR1 agonist) | PLCgamma1 ctr 29 | PLCb3 confirm inactive
COc1ccc(S(C)(=O)=O)cc1S(C)(=O)=O	PLC-gamma1 inh 9.5 | PLCgamma1 ctr inactive | PLCb3 confirm inactive
CCOC(=O)[C@@]12CCCC3=C1N(CCC3)C(=O)[C@H]2CC(=O)NCc1cccc2ccccc12	none (no result: NTR1 agonist, Arr AP2 block)
CCCC1CCC2(CC1)CCC2OC(=S)Nc1ccc(Br)cc1 (stereo not drawn)	none (no result: NTR1 agonist, Arr AP2 block)
CCOC(=O)N1CCN(C(=O)c2ccc3c(=O)n(-c4ccccc4F)c(=S)[nH]c3c2)CC1	none
Cn1c(=O)c2c(ncn2CCC(=O)N/N=C/c2ccccc2)n(C)c1=O	PLC-beta3 inh 11, PLC-gamma1 inh 11 | PLCgamma1 ctr inactive | PLCb3 confirm inactive
CC(NC(=O)c1ccccc1Cl)C1COc2ccccc2O1 (stereo not drawn)	PLC-beta3 inh 13.1 | PLCgamma1 ctr inactive | PLCb3 confirm inactive
CC(C)CC(=O)NC(=S)Nc1nc(-c2cccc3ccccc23)cs1	PLC-gamma1 inh 16 | PLCgamma1 ctr inactive | PLCb3 confirm inactive
COC(=O)C1CN(Cc2cn(Cc3ccc(Cl)cc3)nn2)CCS(=O)(=O)N1Cc1ccc(Cl)cc1 (stereo not drawn)	none (no result: NTR1 agonist, Arr AP2 block)
Cc1ccc(/C(N)=N/OC(=O)c2ccc(Cl)cc2Cl)cc1	PLC-beta3 inh 13 | PLCgamma1 ctr inactive | PLCb3 confirm inactive
C=CC[C@@H](CC(=O)N(CCO)Cc1ccccc1)C(=O)N[C@H](COC(=O)[C@@H](CC=C)CC(=O)OC(C)(C)C)Cc1c[nH]c2ccccc12	PLC-gamma1 inh 9.6 | PLCgamma1 ctr inactive | PLCb3 confirm inactive
COc1ccc(Nc2cc(C)nc3nc(C)nn23)cc1Cl	PLC-gamma1 inh 9.6 | PLCgamma1 ctr inactive | PLCb3 confirm inactive
CC1C=CC=CCCC=CC=CC=CC=CC(OC2O[C@H](C)[C@@H](O)[C@H](N)[C@@H]2O)CC(O)C(C(=O)O)C(O)CC(=O)CC(O)C(O)CCC(O)CC(O)CC(O)CC(=O)OC(C)C(C)C1O (stereo partly drawn)	none (no result: NTR1 agonist, Arr AP2 block)
O=C(Cc1ccc(Cl)cc1)NN1C(=O)c2ccccc2C1=O	PLC-gamma1 inh 11 | PLCgamma1 ctr inactive | PLCb3 confirm inactive
Cn1c(N)c(C(=O)COC(=O)c2cc(S(=O)(=O)N3CCCCC3)ccc2Cl)c(=O)n(C)c1=O	none
Cc1cccc(Nc2nc(N)c([N+](=O)[O-])c(NCc3ccco3)n2)c1	PLC-gamma1 inh 14 | PLCgamma1 ctr inactive | PLCb3 confirm inactive
COC(=O)C1CN(Cc2ccc(OC)cc2)CCS(=O)(=O)N1Cc1ccccc1 (stereo not drawn)	none (no result: NTR1 agonist, Arr AP2 block)
CCOc1cc(Br)cc(C(c2c(C(=O)O)[nH]c3ccccc23)c2c(C(=O)O)[nH]c3ccccc23)c1O	PLC-gamma1 inh 28 | PLCgamma1 ctr 48 | PLCb3 confirm inactive
Cc1scc(C(=O)N/N=C/c2ccsc2)c1C	none
Cc1cccc(CCNC(=O)C2CCCN(S(=O)(=O)c3cccc4nsnc34)C2)c1 (stereo not drawn)	PLC-gamma1 inh 16.8 | PLCgamma1 ctr inactive | PLCb3 confirm inactive
COc1ccc(CNC(N)=O)cc1	none
Cc1ccc2c(c1)N(CCCC(=O)N(C)Cc1ccccc1F)C(=O)CO2	none (no result: NTR1 agonist, Arr AP2 block)
Cc1nc2ccccn2c1C(O)(c1ccccc1)c1ccccc1	none (no result: NTR1 agonist, Arr AP2 block)
COc1ccc(/C(O)=C2/C(=O)C(=O)N(CC3CCCO3)C2c2cccc(O)c2)cc1 (stereo not drawn)	PLC-gamma1 inh 9.6 | PLCgamma1 ctr inactive | PLCb3 confirm inactive
O=C(O)CCCN1C(=O)C2C3CCC(C3)C2C1=O (stereo not drawn)	PLC-gamma1 inh 12 (no result: NTR1 agonist, Arr AP2 block) | PLCgamma1 ctr inactive | PLCb3 confirm inactive
COc1ccc(CCN(C(=O)C(F)(F)F)C(C(=O)NC2CCCCC2)c2cccs2)cc1 (stereo not drawn)	none
O=C(O)c1ccc(N2CCCCCC2)c(N2C(=O)c3ccccc3C2=O)c1	PLC-gamma1 inh 14 | PLCgamma1 ctr inactive | PLCb3 confirm inactive
O=C(O)c1cccc2cccc(-c3c4ccc(=O)c(O)c-4oc4c(O)c(O)ccc34)c12	PLC-gamma1 inh 39.0 (no result: NTR1 agonist) | PLCgamma1 ctr 27.7 | PLCb3 confirm inactive
COC(=O)[C@]12C[C@H](CC(=O)N3CCCC3)C(=O)N(CCC3=CCCCC3)C1=C[C@H](C1CCCC1)O[C@@H]2C	PLC-gamma1 inh 11 (no result: NTR1 agonist, Arr AP2 block) | PLCgamma1 ctr inactive | PLCb3 confirm inactive
Cc1ccc(NC(=O)COC(=O)CC2CC3CCC2C3)cc1S(=O)(=O)N1CCOCC1 (stereo not drawn)	PLC-gamma1 inh 11 | PLCgamma1 ctr inactive | PLCb3 confirm inactive
O=C(NCC1COc2ccccc2O1)c1ccc(NC(=O)C(Cl)Cl)cc1 (stereo not drawn)	none (no result: NTR1 agonist, Arr AP2 block)
Cc1ccc(NC(=O)c2cnccn2)cc1C	PLC-gamma1 inh 11 | PLCgamma1 ctr inactive | PLCb3 confirm inactive
O=C(CN1CCOCC1)Nc1ccc(Cl)cc1	none
CSc1cnn(CCC#N)c(=O)n1	PLC-gamma1 inh 11.6 (no result: NTR1 agonist, Arr AP2 block) | PLCgamma1 ctr inactive | PLCb3 confirm inactive
O=S(=O)(c1cccs1)N1CCC(CO)(Cc2ccc(Cl)cc2)CC1	PLC-gamma1 inh 10 | PLCgamma1 ctr inactive | PLCb3 confirm inactive
c1nc2nc3c(c(N4CCCC4)n2n1)CCCC3	none (no result: NTR1 agonist, Arr AP2 block)
CCc1ccc(C2c3[nH]c4ccccc4c3CCN2C(=O)c2cc(C)nn2C)cc1 (stereo not drawn)	PLC-gamma1 inh 10 | PLCgamma1 ctr inactive | PLCb3 confirm inactive
Cc1nn(-c2ccccc2)c(C)c1NC(=O)Cc1cccs1	none
C=CC[C@@H](CC(=O)N(CCO)Cc1ccccc1)C(=O)N[C@H](COC(=O)[C@@H](CC=C)Cc1ccc(F)cc1)c1ccccc1	none
O=[N+]([O-])c1ncccc1OCCOc1ccc(Cl)cc1Cl	none (no result: NTR1 agonist, Arr AP2 block)
O=C(CN1CCC(n2nnc3cc(F)ccc32)CC1)N1CCCc2ccccc21	none
CCn1cc(C(=O)Nc2ccc(F)c(F)c2)cn1	none
COc1ccc(Cl)cc1NC(=O)c1cccc([N+](=O)[O-])c1O	PLC-gamma1 inh 10.0 (no result: NTR1 agonist) | PLCgamma1 ctr inactive | PLCb3 confirm inactive
CCOC(=O)c1ccccc1NC(=O)CN(c1ccccc1OC)S(C)(=O)=O	PLC-beta3 inh 11 | PLCgamma1 ctr inactive | PLCb3 confirm inactive
